Experimental data: paper PMC5242172 (Pharmacology Research & Perspectives, 2016)
Where two headings read alike, the source gives them in different places. Values belong to the molecule of their own block, whether it stands above or below them.

Experiments:
[1] = tested on: NCI-H23 cells; assay: Cellular oxygen consumption rate; format: cell-based, human; conditions: NCI-H23, 1 h after drug
[2] = tested on: NCI-H23 cells; assay: Cellular ATP measurement; format: cell-based, human; conditions: NCI-H23, 6 h of treatment
Outline: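 NCI-H23 cells in RPMI 1640 with 5% FBS were plated at 1–2 × 10^5 cells/mL and incubated overnight at 37°C, 5% CO2. Test compound diluted in medium was added for 6 h, with final DMSO below 1%. Lysis buffer and substrate were added, and luciferase-based luminescence was read. ATP was expressed as % of solvent-treated wells; mean ± SEM, n = 3.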

[3] = tested on: panel of 39 human cancer cell lines (JFCR39); assay: Growth inhibition profile, summary over the JFCR39 panel; format: cell-based
[4] = target: bovine heart mitochondrial complex I (Bos taurus, UniProt P03887+P17694+P42026); assay: Complex I activity; format: biochemical
Sequence of bovine heart mitochondrial complex I (P03887 whole entry): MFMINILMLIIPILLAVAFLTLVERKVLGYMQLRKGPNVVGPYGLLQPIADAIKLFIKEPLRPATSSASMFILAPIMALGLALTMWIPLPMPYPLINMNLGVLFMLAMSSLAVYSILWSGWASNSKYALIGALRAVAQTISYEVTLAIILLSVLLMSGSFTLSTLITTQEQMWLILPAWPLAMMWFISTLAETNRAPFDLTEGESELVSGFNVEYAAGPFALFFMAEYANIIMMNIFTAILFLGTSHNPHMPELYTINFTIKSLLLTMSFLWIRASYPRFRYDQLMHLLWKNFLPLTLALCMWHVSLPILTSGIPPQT
Sequence of bovine heart mitochondrial complex I (P42026 38-216): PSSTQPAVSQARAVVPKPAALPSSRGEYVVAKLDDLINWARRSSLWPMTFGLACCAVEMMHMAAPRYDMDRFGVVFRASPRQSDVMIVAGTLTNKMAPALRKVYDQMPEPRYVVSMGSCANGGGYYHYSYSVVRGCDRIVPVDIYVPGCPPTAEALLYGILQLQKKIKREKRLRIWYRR
Sequence of bovine heart mitochondrial complex I (P17694 34-463): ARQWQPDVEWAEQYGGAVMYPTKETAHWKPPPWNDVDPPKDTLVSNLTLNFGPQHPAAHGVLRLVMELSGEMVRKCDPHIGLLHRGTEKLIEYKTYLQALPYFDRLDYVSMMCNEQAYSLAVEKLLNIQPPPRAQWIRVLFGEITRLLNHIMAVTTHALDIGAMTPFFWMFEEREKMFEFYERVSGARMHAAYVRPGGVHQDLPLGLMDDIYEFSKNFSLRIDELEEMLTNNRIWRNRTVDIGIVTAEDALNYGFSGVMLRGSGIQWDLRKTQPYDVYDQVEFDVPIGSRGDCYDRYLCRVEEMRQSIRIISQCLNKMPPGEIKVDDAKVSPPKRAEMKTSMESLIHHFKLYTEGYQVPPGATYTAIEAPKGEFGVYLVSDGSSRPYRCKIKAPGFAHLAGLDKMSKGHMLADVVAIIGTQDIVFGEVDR

[5] = tested on: mitochondrial complexes (complex II–V); assay: Activities of OxPhos complexes II-V; format: biochemical; conditions: II + III, IV, V (Fig. S2)
[6] = tested on: NCI-H23 cells; assay: Viable cell number; format: cell-based, human; conditions: NCI-H23, 6 h of treatment
Outline: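 NCI-H23 cells were grown in RPMI 1640 with 5% FBS at 37°C, 5% CO2, and exposed to test compound (DMSO stocks 10 or 100 mmol/L) for 6 h. Viable cells were counted by trypan blue exclusion on an automated cell counter and expressed as % of nontreated control; mean ± SEM, n = 3.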

[7] = tested on: mitochondrial DNA-deficient (ρ0) NCI-H23 cells; assay: Growth of ρ0 versus ρ+ cells, sulforhodamine B assay; format: cell-based, human; conditions: NCI-H23 ρ0 vs ρ+, 48 h
[8] = tested on: xenograft tumors; conditions: ref Kojima et al. 2014; cited from earlier work

Structure (SMILES): CN(C)c1cccc2c(S(=O)(=O)NCCCCCCCCC[C@@H](O)[C@H]3CC[C@H]([C@H](O)CCCCCCCCCCNC(=O)c4ccsc4)O3)cccc12 [JCI-13291, N‐[(R)‐11‐((2R,5R)‐5‐{(R)‐10‐[5‐(Dimethylamino)naphthalene‐1‐sulfonamido]‐1‐hydroxydecyl}tetrahydrofuran‐2‐yl)‐11‐hydroxyundecyl]thiophene‐3‐carboxamide]
effect on cellular oxygen consumption rate [1]: inhibited the aerobic aspiration of NCI‐H23 cells | effect on intracellular ATP content [2]: depleted intracellular ATP content

Structure (SMILES): C=C(C)[C@H]1Cc2c(ccc3c2O[C@@H]2COc4cc(OC)c(OC)cc4[C@@H]2C3=O)O1 [Rotenone, reference compound]
effect on cellular oxygen consumption rate [1]: inhibited the oxygen consumption of NCI‐H23 cells in a dose‐dependent manner

GI50 ([3]; 48 h, read-out: MG-MID, the mean of log GI50 values for 39 cell lines (converted)): 2750 nM | GI50 ([3]; read-out: mean GI50 within the JFCR39 panel): 2750 nM
Structure (SMILES): CCCCCCCCCCCC[C@@H](O)[C@H]1CC[C@H]([C@H](O)CCCCCCCCCCNC(=O)c2ccsc2)O1 [JCI-20679, N‐((R)‐11‐Hydroxy‐11‐{(2R,5R)‐5‐[(R)‐1‐hydroxytridecyl]tetrahydrofuran‐2‐yl}undecyl)thiophene‐3‐carboxamide]
IC50 [4]: 170 nM | complex I inhibition, activity relative to rotenone ([4]; ratio of IC50 values): seven times less activity than rotenone | complex I inhibition, times greater activity than phenformin ([4]; ratio of IC50 values): 6000 times | complex I inhibition, times greater activity than solamin ([4]; ratio of IC50 values): 30 times | inhibition of mitochondrial complexes II–V [5]: None of the other mitochondrial complexes (complex II–V) were inhibited | effect on cellular oxygen consumption rate [1]: inhibited the oxygen consumption of NCI‐H23 cells in a dose‐dependent manner | effect on intracellular ATP content [2]: ATP depletion by JCI‐20679 in a dose‐dependent manner | viable cell number [6]: hardly changed | sensitivity of ρ0 cells compared with ρ+ cells [7]: more resistant | antitumor activity in mouse xenograft models [8]: more potent antitumor activity than solamin | side effects in mouse xenograft models [8]: no severe side effects

Structure (SMILES): COc1cc2c(cc1OC)[C@@H]1C(=O)c3ccc4c(c3O[C@@H]1CO2)C=CC(C)(C)O4 [Deguelin, reference compound]
IC50 [4]: 40 nM
